Experimental data from ChEMBL document CHEMBL2163221, “Discovery of a potential anti-ischemic stroke agent: 3-pentylbenzo[c]thiophen-1(3H)-one” (J Med Chem, 2012).
The source made the active and inactive calls. The calls are words filed in the database; no cut-off is given here.

Experiments:
Platelet [1] = experiment: Inhibition of adenosine diphosphate-induced platelet aggregation in rabbit platelet rich plasma by Born's turbidimetric method; assay type: functional; conditions: Oryctolagus cuniculus
How it was run: (§1)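 Rabbit carotid blood in 3.8% sodium citrate (9:1); PRP by 500g spin for 10 min, PPP by a further 3000g spin for 10 min. PRP was preincubated in duplicate for 5 min at 37 °C with vehicle or agent (0.1, 0.2, 0.4, 0.8, 1.6 mM). Aggregation was triggered by ADP (10 μM final) or AA (1 mM), and maximal light transmission was read within 5 min, within 3 h of collection. Inhibition % = 100 × (1 − treated/control); IC50 was calculated.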

Platelet [2] = experiment: Inhibition of arachidonic acid-induced platelet aggregation in rabbit platelet rich plasma by Born's turbidimetric method; assay type: functional; conditions: Oryctolagus cuniculus; how it was run: as §1
Rattus norvegicus [3] = experiment: Anticerebral ischemic activity in Sprague-Dawley rat middle cerebral artery occlusion model assessed as reduction of water content in brain at 80 mg/kg, ig for 7 consecutive days; assay type: functional, organism-based; set-up: dose 80 mg/kg
How it was run: (§2)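 Rats given oral saline-vehicle pretreatment for 7 days underwent 2 h suture MCAO plus reperfusion. At 24 h the animals were decapitated and brains weighed wet, then dried at 105 °C for 24 h. Water % = (wet − dry)/wet × 100; n = 6/group.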

Rattus norvegicus [4] = experiment: Antioxidant activity in Sprague-Dawley rat middle cerebral artery occlusion model assessed as increase in superoxide dismutase activity at 80 mg/kg, ig for 7 consecutive days; assay type: functional; conditions: route intragastric
How it was run: (§3)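 Rats pretreated orally in saline for 7 days underwent 2 h MCAO with reperfusion. At 24 h brains were removed, rinsed in cold 0.9% saline, blotted and stored at −70 °C. After protein quantification, GSH, SOD activity and MDA were measured with commercial kits; n = 12/group.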

Rattus norvegicus [5] = experiment: Antithrombotic activity in Sprague-Dawley rat arteriovenous shunt model assessed as reduction of thrombus wet weight at 80 mg/kg, po qd for 5 consecutive days; assay type: functional; set-up: scale not given: the % may be the effect or the level left
How it was run: (§4)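 Male SD rats were dosed by gavage in saline daily for 5 days (n = 12/group). An A-V shunt linked the right carotid artery to the left jugular vein: a saline-filled 14 cm polyethylene tube holding 6 cm of four braided silk threads. After 15 min of flow, the threads were weighed wet, then dried 6 h at room temperature and reweighed, less the pre-experiment thread weight.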

Plasma = experiment: Anticoagulant activity in rabbit plasma assessed as length of activated partial thromboplastin time; assay type: functional, cell-free; conditions: Oryctolagus cuniculus
Rattus norvegicus [6] = experiment: Antioxidant activity in Sprague-Dawley rat middle cerebral artery occlusion model assessed as increase in glutathione level in brain at 80 mg/kg, ig for 7 consecutive days; assay type: functional; conditions: route intragastric; how it was run: as §3
Platelet [7] = experiment: Inhibition of adenosine diphosphate-induced platelet aggregation in rabbit platelet rich plasma at 0.1 mM by Born's turbidimetric method; assay type: functional; conditions: Oryctolagus cuniculus; how it was run: as §1
Rattus norvegicus [8] = experiment: Antioxidant activity in Sprague-Dawley rat middle cerebral artery occlusion model assessed as decrease in malondialdehyde level in brain at 80 mg/kg, ig for 7 consecutive days; assay type: functional; set-up: scale not given: the % may be the effect or the level left; conditions: route intragastric; how it was run: as §3
Rattus norvegicus [9] = experiment: Anticerebral ischemic activity in Sprague-Dawley rat middle cerebral artery occlusion model assessed as reduction in infarct size in brain at 80 mg/kg, ig for 7 consecutive days by TTC assay; assay type: functional; set-up: scale not given: the % may be the effect or the level left; conditions: route intragastric
How it was run: (§5)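 SD rats, chloral hydrate 350 mg/kg ip anaesthesia; right MCA occluded 2 h by silicone-tipped 4-0 nylon filament via ECA into ICA (>80% CBF drop by laser Doppler, 37 ± 0.5 °C), then reperfusion. Dosed in normal saline orally daily 7 days before ischemia. At 24 h, 2-mm coronal slices stained 2% TTC 30 min 37 °C; infarct area as % of whole brain; n = 6.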

Platelet [10] = experiment: Inhibition of arachidonic acid-induced platelet aggregation in rabbit platelet rich plasma at 0.1 mM by Born's turbidimetric method; assay type: functional; conditions: Oryctolagus cuniculus; how it was run: as §1
Rattus norvegicus [11] = experiment: Anticerebral ischemic activity in Sprague-Dawley rat middle cerebral artery occlusion model assessed as reduction in neurological deficit score at 80 mg/kg, ig for 7 consecutive days by Longa's method; assay type: functional; set-up: scale not given: the % may be the effect or the level left; conditions: route intragastric
How it was run: (§6)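 SD rats were dosed orally in normal saline for 7 days before ischemia (n = 12/group). They were anesthetized ip with 350 mg/kg chloral hydrate and given MCAO with a silicone-tipped 4-0 nylon suture for 2 h, then reperfusion. Occlusion was confirmed as >80% CBF drop by laser Doppler, with core temperature held at 37 °C. Deficits were scored blinded by modified Longa's method 24 h after reperfusion.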

PC-12 [12] = experiment: Antioxidant activity in rat PC12 cells assessed as inhibition of hydroxyl radical-induced cytotoxicity at 10 uM treated for 2 hrs prior to H2O2/Fe+ challenge measured after 1 hr by MTT assay (reference value: 61.95%); assay type: functional; set-up: scale not given: the % may be the effect or the level left
Rattus norvegicus [13] = experiment: Antithrombotic activity in Sprague-Dawley rat arteriovenous shunt model assessed as reduction of thrombus dry weight at 80 mg/kg, po qd for 5 consecutive days; assay type: functional; set-up: scale not given: the % may be the effect or the level left; how it was run: as §4
PC-12 [14] = experiment: Antioxidant activity in rat PC12 cells assessed as inhibition of hydrogen peroxide induced cytotoxicity at 10 uM treated for 2 hrs prior to H2O2 challenge measured after 1 hr by MTT assay (reference value: 52.45%); assay type: functional; set-up: scale not given: the % may be the effect or the level left
Rattus norvegicus [15] = experiment: Antioxidant activity in Sprague-Dawley rat middle cerebral artery occlusion model assessed as decrease in malondialdehyde level in brain at 3 mg/kg, ig for 7 consecutive days; assay type: functional; set-up: scale not given: the % may be the effect or the level left; conditions: route intragastric; how it was run: as §3
Rattus norvegicus [16] = experiment: Antioxidant activity in Sprague-Dawley rat middle cerebral artery occlusion model assessed as increase in glutathione level in brain at 3 mg/kg, ig for 7 consecutive days; assay type: functional; conditions: route intragastric; how it was run: as §3
Rattus norvegicus [17] = experiment: Anticerebral ischemic activity in Sprague-Dawley rat middle cerebral artery occlusion model assessed as reduction of water content in brain at 3 mg/kg, ig for 7 consecutive days; assay type: functional, organism-based; set-up: dose 3 mg/kg; how it was run: as §2
Rattus norvegicus [18] = experiment: Antioxidant activity in Sprague-Dawley rat middle cerebral artery occlusion model assessed as increase in superoxide dismutase activity at 3 mg/kg, ig for 7 consecutive days; assay type: functional; conditions: route intragastric; how it was run: as §3
Rattus norvegicus [19] = experiment: Anticerebral ischemic activity in Sprague-Dawley rat middle cerebral artery occlusion model assessed as reduction in neurological deficit score at 3 mg/kg, ig for 7 consecutive days by Longa's method; assay type: functional; set-up: scale not given: the % may be the effect or the level left; conditions: route intragastric; how it was run: as §6
Rattus norvegicus [20] = experiment: Antithrombotic activity in Sprague-Dawley rat arteriovenous shunt model assessed as reduction of thrombus dry weight at 3 mg/kg, po qd for 5 consecutive days; assay type: functional; set-up: scale not given: the % may be the effect or the level left; how it was run: as §4
Rattus norvegicus [21] = experiment: Anticerebral ischemic activity in Sprague-Dawley rat middle cerebral artery occlusion model assessed as reduction in infarct size in brain at 3 mg/kg, ig for 7 consecutive days by TTC assay; assay type: functional; set-up: scale not given: the % may be the effect or the level left; conditions: route intragastric; how it was run: as §5
Rattus norvegicus [22] = experiment: Antithrombotic activity in Sprague-Dawley rat arteriovenous shunt model assessed as reduction of thrombus wet weight at 3 mg/kg, po qd for 5 consecutive days; assay type: functional; set-up: scale not given: the % may be the effect or the level left; how it was run: as §4

Compound	IC50 (Platelet [1]) [µM]	IC50 (Platelet [2]) [µM]	Activity (Rattus norvegicus [5]) [%]	Activity (Plasma)	inhibition at 100 µM (Platelet [7]) [%]	inhibition at 100 µM (Platelet [10]) [%]	Activity (PC-12 [12]) [%]	Activity (Rattus norvegicus [13]) [%]	Activity (PC-12 [14]) [%]	other results
CCCCCCC1SC(=O)c2ccccc21 (racemic)	800	830								
CCCCCCCC1SC(=O)c2ccccc21 (racemic)	720	> 1000								
O=C1SC(Cc2ccccc2)c2ccccc21 (racemic)	> 1000	> 1000								
CCCCC1OC(=O)c2ccccc21 (racemic) [RAC-3-N-BUTYLPHTHALIDE]	> 1000	480	23.58	inactive	9.5	17.4	73.05	26.9	68.05	Activity (Rattus norvegicus [3]): inactive; Activity (Rattus norvegicus [4]): 33.61%; Activity (Rattus norvegicus [6]): 40.83%; Activity (Rattus norvegicus [8]): 25.73%; Activity (Rattus norvegicus [9]): 40.04%; Activity (Rattus norvegicus [11]): 31.47%
CC(=O)Oc1ccccc1C(=O)O [ASPIRIN]	880	150	33.45	inactive	10.8	37.2		34.19		
CC1=NN(c2ccccc2)C(=O)C1 [EDARAVONE]	850	250		inactive	11.5	36.1	83.3		78.05	Activity (Rattus norvegicus [15]): 28.52%; Activity (Rattus norvegicus [16]): 58.33%; Activity (Rattus norvegicus [17]): Active; Activity (Rattus norvegicus [18]): 34.2%; Activity (Rattus norvegicus [19]): 34.46%; Activity (Rattus norvegicus [20]): 30.08%; Activity (Rattus norvegicus [21]): 37.31%; Activity (Rattus norvegicus [22]): 36.14%
